# Measurements taken from ChEMBL document CHEMBL3227967, “Quantitative structure-activity relationships in 1-aryl-2-(alkylamino)ethanol antimalarials” (J Med Chem, 1979).
# Assay: Lipophilicity, log P of the compound in 0.1 N HCl solution
# Type: physicochemical
# Conditions: 0.1 N HCl solution; read-out: logP
# Procedure, shortened: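 Partition coefficients of the hydrochloride salts were measured from 0.1 N HCl solution unless a footnote says otherwise. Some entries were not measured. They were calculated by adding the Δlog P of the corresponding phenanthrene analogues to the measured log P of a reference hydrochloride.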
row,SMILES,logP
1,CCCN(CCC)CC(O)c1cc2ccccc2c2ccccc12 (configuration not stated),2.12
2,CCCCCCCN(CCCCCCC)CC(O)c1cc2ccc(Br)cc2c2cccnc12 (configuration not stated),4.89
3,CCCCN(CCCC)CC(O)c1cc(-c2cccc(O)c2)nc2c(Cl)cc(Cl)cc12 (configuration not stated),3.75
4,OC(c1cc(-c2ccccc2)nc2ccccc12)C1CCCCN1 (configuration not stated),1.58
5,OC(CNC12CC3CC(CC(C3)C1)C2)c1cc(-c2ccc(F)cc2)nc2cc(F)ccc12 (configuration not stated),3.84
6,CCCCCCCN(CCCCCCC)CC(O)c1cc2ncccc2c2ccccc12 (configuration not stated),4.03
7,CCCCN(CCCC)CC(O)c1cc(-c2ccc(Cl)cc2)c2cc(Cl)cc(Cl)c2n1 (configuration not stated),5.13
8,OC(CN1CCCCCC1)c1cccc2ccc(-c3ccccc3)nc12 (configuration not stated),2.91
9,OC(CC1CCCCN1)c1ccnc2ccccc12 (configuration not stated),0.05
10,OC(CC1CC2CCC(CC2)C1)c1cc2ccccc2c2cc(Br)ccc12 (configuration not stated),3.74
11,CCCCNCC(O)c1cc(/C=C/c2ccc(C(F)(F)F)cc2)nc(/C=C/c2ccc(C(F)(F)F)cc2)c1 (configuration not stated),6.67
12,CCCCN(CCCC)CC(O)c1cnc2c(-c3ccccc3)cccc2c1Cl (configuration not stated),3.71
13,CCCCN(CCCC)CC(O)c1cnc2c(Cl)cc(Cl)cc2c1Cl (configuration not stated),3.17
14,CC(C)c1cc(C(O)CC2CCCCN2)c2ccccc2n1 (configuration not stated),1.58
15,CNCC(O)c1cc(-c2ccccc2)nc2ccccc12 (configuration not stated),0.55
16,OC(CN1C=COC=C1)c1cc(-c2ccc(Cl)cc2)nc2cc(Cl)ccc12 (configuration not stated),1.14
17,OC(c1cc(-c2ccccc2)nc(-c2ccccc2)c1)C1CCCCN1 (configuration not stated),3.18
18,CCCCCCCCCCN(CCCCCCCCCC)CC(O)c1ccc(Cl)c2ccccc12 (configuration not stated),8.13
19,CCCCN(CCCC)CC(O)c1cc(-c2ccccc2)nc2ccccc12 (configuration not stated),2.57
20,OC(CC1CCCCN1)c1cc(C2CCCCC2)nc2ccccc12 (configuration not stated),2.56
21,CCCCNCC(O)c1cc2ccccc2c2ccccc12 (configuration not stated),2.3
22,CCCCN(CCCC)CC(O)c1cc(-c2ccccc2)nc(-c2ccccc2)c1 (configuration not stated),4.17
23,OC(CN1CCCCC1)c1cc2ccccc2c2sccc12 (configuration not stated),1.73
24,OC(CN1C=CN(c2ccccc2)C=C1)c1cc(-c2ccc(Cl)cc2)nc2cc(Cl)ccc12 (configuration not stated),5.4
25,CCCCN(CCCC)CC(O)c1cc(OC)c2cc(Cl)cc(Cl)c2n1 (configuration not stated),2.44
26,CCCCCN(CCCCC)CC(O)c1cc(-c2ccccc2)nc2ccccc12 (configuration not stated),3.58
27,Cc1cc(-c2ccccc2)nc2c(C)cc(C(O)CN3CCCCCC3)cc12 (configuration not stated),4.03

row,SMILES,logP
1,CCCCCCN(CCCCCC)CC(O)c1cc(-c2ccccc2)nc(-c2ccccc2)c1 (configuration not stated),6.11
2,CCC1C[N+]2(CC(O)c3ccnc4ccc(OC)cc34)CCC1CC2 (configuration not stated),2.31
3,CCNCC(O)c1cc2ccccc2c2ccccc12 (configuration not stated),1.42
4,CCCCN(CCCC)CC(O)c1cc2ccccc2c2ccccc12 (configuration not stated),3
5,CNCC(O)c1cc2ccccc2c2ccccc12 (configuration not stated),0.98
6,Cc1cc(C)c2ncc(C(O)CC3CCCCN3)cc2c1 (configuration not stated),1.17
7,Cc1cc(C(O)CN2CCCCCC2)c2nc(-c3ccccc3)ccc2c1 (configuration not stated),3.47
8,CCCCN(CCCC)CC(O)c1ccc2cc(OC)c(Cl)cc2n1 (configuration not stated),1.73
9,CCCCCCCN(CCCCCCC)CC(O)c1cc2ccccc2c2cccnc12 (configuration not stated),4.03
10,COc1ccc2nccc(C(O)CC3CCC(/C=C/Br)CN3)c2c1 (configuration not stated),1.71
11,CCCCCCCN(CCCCCCC)CC(O)c1cc2ccccc2c2cnccc12 (configuration not stated),4.03
12,CCCCN(CCCC)CC(O)c1c(Br)c(-c2ccccc2)nc2ccccc12 (configuration not stated),3.86
13,OC(CN1C=CN(c2ccccc2)C=C1)c1cc(-c2ccc(F)cc2)nc2cc(F)ccc12 (configuration not stated),4.26
14,CCC1C[N+]2(c3ccnc4ccc(OC(C)CO)cc34)CCC1CC2 (configuration not stated),2.31
15,CCN(CC)CC(O)c1ccc(Cl)c2ccccc12 (configuration not stated),0.56
16,OC(CN1C=CN(c2ccccc2)C=C1)c1cc(-c2ccc(Cl)cc2)nc2c(Cl)cc(Cl)cc12 (configuration not stated),6.11
17,CN(C)CC(O)c1cc(-c2ccccc2)nc(-c2ccccc2)c1 (configuration not stated),2.25
18,OCCN(CC(O)c1cc2ccccc2c2ccccc12)C1CCCCC1 (configuration not stated),2
19,O=C(O)CCNCC(O)c1cc2ccccc2c2ccccc12 (configuration not stated),0.6
20,CCN(CC)CC(O)c1cc(-c2ccccc2)nc(-c2ccccc2)c1 (configuration not stated),2.54
21,CCCCCCN(CCCCCC)CC(O)c1cc(OC)c2cc(Cl)cc(Cl)c2n1 (configuration not stated),4.38
22,CCCCCCN(CCCCCC)CC(O)c1cnc2cc(Cl)ccc2c1Cl (configuration not stated),5.4
23,CCCNCC(O)c1cc(-c2ccccc2)nc2ccccc12 (configuration not stated),1.43
24,CC(C)(C)CC(C)(C)NCC(O)c1c2ccccc2cc2ccccc12 (configuration not stated),3.46
25,CCCCCCN(CCCCCC)CC(O)c1cc(Cl)c2nc(-c3ccccc3)ccc2c1 (configuration not stated),5.65
26,OC(CC1CCCCN1)C1CC=Nc2c1cccc2C(F)(F)F (configuration not stated),1.12
27,N#CCCN(CCC#N)CC(O)c1cc2ccccc2c2ccccc12 (configuration not stated),0.37

row,SMILES,logP
1,CCCCN(CCCC)CC(O)c1cnc2cc(Cl)ccc2c1Cl (configuration not stated),2.46
2,CCCCN(CCCC)CC(O)c1c(C)c(-c2ccc(C)cc2C)nc2c1ccc1ccccc12 (configuration not stated),6
3,OC(c1cc2ccccc2c2ccccc12)C1CCCCN1 (configuration not stated),2.01
4,CCCCCCCN(CCCCCCC)CC(O)c1cc(-c2ccccc2)nc(-c2ccccc2)c1 (configuration not stated),7.11
5,CCCCCCCN(CCCCCCC)CC(O)c1cc2c(Cl)cc(Cl)cc2c2ccc(C)nc12 (configuration not stated),6.01
6,CCCCCCCN(CCCCCCC)CC(O)c1cc2ccc(Cl)cc2c2cccnc12 (configuration not stated),4.74
7,CCCCCCCCN(CCCCCCCC)CC(O)c1cc(-c2ccc(Cl)c(Cl)c2)nc2ccc(OC)cc12 (configuration not stated),8.34
8,OC(CC1CCNCC1)c1cc2ccc(C(F)(F)F)cc2c2cc(C(F)(F)F)ccc12 (configuration not stated),3.34
9,CCCCN(CCCC)CC(O)c1cc(-c2ccc(Cl)cc2)c2cc(-c3ccccc3)ccc2n1 (configuration not stated),5.67
10,Cc1ccc(Oc2cc(C(O)CC3CCCCN3)c3ccccc3n2)cc1 (configuration not stated),2.69
11,CCN1C=CN(CC(O)c2cc(-c3ccc(F)cc3)nc3cc(F)ccc23)C=C1 (configuration not stated),3.32
12,CCCCN(CCCC)CC(O)c1cnc2c(C)cc(C)cc2c1Cl (configuration not stated),2.87
13,CN(C)CC(O)c1cc2ccccc2c2ccccc12 (configuration not stated),1.08
14,CNCC(O)c1cc(-c2ccccc2)nc(-c2ccccc2)c1 (configuration not stated),2.15
15,CCCCCCN(CCCCCC)CC(O)c1ccc2cc(Cl)cc(Cl)c2n1 (configuration not stated),4.4
16,CCCCN(CCCC)CC(O)c1c(Cl)cc(Cl)c2ncccc12 (configuration not stated),2.46
17,CCCCNCC(O)c1cc(-c2ccccc2)nc(-c2ccccc2)c1 (configuration not stated),3.47
18,O=C(O)c1ccc2cc(C(O)CC3CCCCN3)c3ccc(C(F)(F)F)cc3c2c1 (configuration not stated),2.14
19,CCCCCN(CCCCC)CC(O)c1cc(-c2ccccc2)nc(-c2ccccc2)c1 (configuration not stated),5.18
20,NCC(O)c1cc2ccc(C(F)(F)F)cc2c2cc(C(F)(F)F)ccc12 (configuration not stated),2.19
21,OC(CN1CCCCC1)c1c2ccccc2nc2c1ccc1ccccc12 (configuration not stated),3.51
22,CCCCCCCN(CCCCCCC)CC(O)c1cc(-c2ccccc2)nc2ccccc12 (configuration not stated),5.51
23,CCCCCCN(CCCCCC)CC(O)c1cc(-c2ccccc2)nc2ccccc12 (configuration not stated),4.51
24,CCCNCC(O)c1cc(-c2ccccc2)nc(-c2ccccc2)c1 (configuration not stated),3.03
25,CCCCN(CCCC)CC(O)c1cc(-c2ccccc2C(F)(F)F)nc(C(F)(F)F)c1 (configuration not stated),3.97
26,CCCCCNCC(O)c1cc(-c2ccccc2)nc(-c2ccccc2)c1 (configuration not stated),3.97

# Same assay, conditions: buffer
row,SMILES,logP
1,CCCCCCCN(CCCCCCC)CC(O)c1cc(-c2ccc(Cl)c(Cl)c2)nc(-c2ccc(Cl)c(Cl)c2)c1 (configuration not stated),9.95
2,CCCCCCCCCN(CCCCCCCCC)CCC(O)c1cc2ccc(C(F)(F)F)cc2c2cc(C(F)(F)F)ccc12 (configuration not stated),9.77
